The values below come from ChEMBL document CHEMBL4433221, “Novel Sustainable-by-Design HDAC Inhibitors for the Treatment of Alzheimer's Disease” (ACS Med Chem Lett, 2019).

Data set [1] has as its target T1, Histone deacetylase 7 (Homo sapiens) (UniProt Q8WUI4).
T1 sequence (whole entry): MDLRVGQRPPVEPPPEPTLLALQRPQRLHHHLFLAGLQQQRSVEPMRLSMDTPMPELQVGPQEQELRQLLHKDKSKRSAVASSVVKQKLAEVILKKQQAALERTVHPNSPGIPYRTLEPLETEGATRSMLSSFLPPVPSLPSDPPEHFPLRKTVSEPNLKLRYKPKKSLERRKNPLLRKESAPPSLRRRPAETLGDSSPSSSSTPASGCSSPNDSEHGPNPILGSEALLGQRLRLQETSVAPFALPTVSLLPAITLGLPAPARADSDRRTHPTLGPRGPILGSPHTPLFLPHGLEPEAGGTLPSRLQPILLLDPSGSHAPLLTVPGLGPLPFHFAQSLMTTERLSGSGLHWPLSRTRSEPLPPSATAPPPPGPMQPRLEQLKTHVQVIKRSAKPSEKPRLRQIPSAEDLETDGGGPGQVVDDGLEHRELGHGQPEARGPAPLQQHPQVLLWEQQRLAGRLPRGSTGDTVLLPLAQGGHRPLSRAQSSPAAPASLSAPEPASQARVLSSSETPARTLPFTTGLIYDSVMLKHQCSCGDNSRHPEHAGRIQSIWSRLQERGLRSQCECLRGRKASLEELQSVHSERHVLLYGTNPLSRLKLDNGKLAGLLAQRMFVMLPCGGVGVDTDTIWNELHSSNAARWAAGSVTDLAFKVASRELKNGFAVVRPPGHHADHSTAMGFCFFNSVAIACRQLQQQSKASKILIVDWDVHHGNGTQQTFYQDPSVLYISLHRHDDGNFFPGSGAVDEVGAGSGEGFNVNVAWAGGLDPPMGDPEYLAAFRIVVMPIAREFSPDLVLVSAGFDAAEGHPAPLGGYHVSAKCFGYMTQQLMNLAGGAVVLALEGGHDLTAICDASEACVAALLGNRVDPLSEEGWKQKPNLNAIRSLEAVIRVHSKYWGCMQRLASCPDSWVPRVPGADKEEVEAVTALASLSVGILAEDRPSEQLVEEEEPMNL
Put plainly: Inhibition of human recombinant HDAC7 using fluorogenic trifluoroacetyl lysine as substrate at 10 uM by fluorescence method. In short, it runs like this:
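Selectivity profile across HDAC isoforms 1–11 at a single concentration of 10 μM, run in duplicate.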

Data set [2] is described as follows: Neurotoxicity against rat CGN cells assessed as cell viability at 50 uM incubated for 24 hrs by MTT assay. The class given is toxicity, cell-based. To be noted: read-out: Activity. A digest of the protocol: (§1)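 Primary rat cerebellar granule neuron cultures were exposed for 24 h to 5, 25 or 50 μM. Viability was measured by MTT and expressed as percentage of untreated controls, as mean ± SE of at least three experiments, each run in triplicate.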

Data set [3] has as its system N9. Description: Immunomodulatory activity in mouse N9 cells assessed as increase in LPS-induced MRC1 expression at 25 uM incubated for 24 hrs by Western blot analysis. The data set is classed as functional, cell-based. A digest of the protocol: (§2)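 N9 mouse microglial cells stimulated with LPS (100 ng/mL) and treated at 5 and 25 μM. iNOS and MRC1 levels were read by Western blot with GAPDH as loading control. Densitometry is expressed as percentage of LPS-only cells, as mean ± SE of three independent experiments.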

In data set [4] the test system is N9. Put plainly: Immunomodulatory activity in mouse N9 cells assessed as reduction in LPS-induced MRC1 expression at 5 to 25 uM incubated for 24 hrs by Western blot analysis. The class given is functional, cell-based. A digest of the protocol:
as §2

Data set [5] in a line: Neurotoxicity against rat CGN cells assessed as cell viability at 5 uM incubated for 24 hrs by MTT assay. Conditions: read-out: Activity. The class given is toxicity, cell-based. In short, it runs like this:
as §1

Calls of active or inactive are those of the source. No cut-off for these calls is given here.

For the compound `COC(=O)c1c(CCCCCCCC(=O)NO)cccc1OC`, in data set [1], the inhibition result is “inactive”. In data set [2], the viability at 24 h, 50 µM was greater than 80%. For the same compound, the outcome in the data set with N9 [3] was Active.
On to `COc1cccc(CCCCCCCC(=O)NO)c1`, for which the inhibition entry in data set [1] was “inactive”. Also, the Activity entry in the data set with N9 [4] was “Dose-dependent effect”. For the same compound, in data set [5], the viability at 24 h, 5 µM is no more than 50%.
